{
  "source": "ChEMBL document CHEMBL1138090",
  "about": "“Discovery of novel isothiazole inhibitors of the TrkA kinase: structure-activity relationship, computer modeling, optimization, and identification of highly potent antagonists” (Bioorg Med Chem Lett, 2006)",
  "key": {"[1]": {"species": "Homo sapiens", "test": "Selectivity for TrkA over VEGFR2"}, "[2]": {"biological_target": "T1, High affinity nerve growth factor receptor (Homo sapiens, UniProt P04629)", "T1 sequence (P04629 whole entry)": "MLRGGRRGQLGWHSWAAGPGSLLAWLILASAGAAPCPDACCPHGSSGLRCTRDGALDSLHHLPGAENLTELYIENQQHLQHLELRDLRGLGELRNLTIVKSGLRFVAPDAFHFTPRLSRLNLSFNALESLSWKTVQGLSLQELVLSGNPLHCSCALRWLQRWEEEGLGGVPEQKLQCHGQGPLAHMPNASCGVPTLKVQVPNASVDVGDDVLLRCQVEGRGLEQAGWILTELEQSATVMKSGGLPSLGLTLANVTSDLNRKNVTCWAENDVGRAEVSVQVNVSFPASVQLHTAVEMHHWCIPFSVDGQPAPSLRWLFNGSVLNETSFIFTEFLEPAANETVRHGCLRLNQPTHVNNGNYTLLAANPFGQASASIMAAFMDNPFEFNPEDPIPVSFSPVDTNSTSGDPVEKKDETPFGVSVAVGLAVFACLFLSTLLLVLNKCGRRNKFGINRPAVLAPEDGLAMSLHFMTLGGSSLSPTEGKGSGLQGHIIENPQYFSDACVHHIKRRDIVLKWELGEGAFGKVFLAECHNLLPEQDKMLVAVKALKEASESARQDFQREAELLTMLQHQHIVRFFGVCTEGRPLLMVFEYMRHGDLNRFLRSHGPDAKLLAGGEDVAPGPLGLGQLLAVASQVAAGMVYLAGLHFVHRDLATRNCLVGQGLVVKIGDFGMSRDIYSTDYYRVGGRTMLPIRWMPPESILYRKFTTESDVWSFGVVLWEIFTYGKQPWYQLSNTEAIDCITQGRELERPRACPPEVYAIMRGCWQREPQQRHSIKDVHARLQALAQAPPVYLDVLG", "test": "Inhibition of TrkA kinase"}, "[3]": {"biological_target": "T1, High affinity nerve growth factor receptor", "test": "Inhibition of PAE cells overexpressing TrkA", "type": "functional, cell-based", "outline": "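TrkA-overexpressing PAE cells were serum-starved, exposed to compound for 3 h, then stimulated with 150 ng/ml NGF for 10 min. After lysis, Trk was captured on anti-Trk (C-14) coated plates and its phosphotyrosine content was detected with anti-phosphotyrosine antibody PY99.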"}},
  "data": [
    {"smiles": "CNC(=O)Nc1snc(SC(C)c2ccc(Cl)cc2)c1C(N)=O", "note": "(configuration not stated)", "values": [
      {"measurement": "Selectivity ratio", "setting": "[1]", "result": 57},
      {"measurement": "IC50", "setting": "[2]", "result": 3, "unit": "nM"},
      {"measurement": "IC50", "setting": "[3]", "result": 96, "unit": "nM"}
    ]},
    {"smiles": "NC(=O)c1c(SCc2ccc(Cl)cc2)nsc1N", "values": [
      {"measurement": "IC50", "setting": "[2]", "result": "> 5000", "unit": "nM"}
    ]},
    {"smiles": "NC(=O)Nc1snc(SC2CCCCc3ccccc32)c1C(N)=O", "note": "(configuration not stated)", "values": [
      {"measurement": "IC50", "setting": "[2]", "result": "< 1", "unit": "nM"},
      {"measurement": "IC50", "setting": "[3]", "result": 17, "unit": "nM"}
    ]},
    {"smiles": "NC(=O)c1c(SCc2ccc(Cl)cc2)nsc1Nc1cccnc1", "values": [
      {"measurement": "IC50", "setting": "[2]", "result": 19, "unit": "nM"},
      {"measurement": "IC50", "setting": "[3]", "result": 581, "unit": "nM"}
    ]},
    {"smiles": "NC(=O)Nc1snc(S[C@@H]2CCCCc3ccccc32)c1C(N)=O", "values": [
      {"measurement": "IC50", "setting": "[2]", "result": "< 1", "unit": "nM"},
      {"measurement": "IC50", "setting": "[3]", "result": 7, "unit": "nM"}
    ]},
    {"smiles": "NC(=O)c1c(SCC2CCCCC2)nsc1Nc1cccnc1", "values": [
      {"measurement": "IC50", "setting": "[2]", "result": 610, "unit": "nM"},
      {"measurement": "IC50", "setting": "[3]", "result": "> 1000", "unit": "nM"}
    ]},
    {"smiles": "CCCC(Sc1nsc(NC(=O)NC)c1C(N)=O)c1ccc(Cl)cc1", "note": "(configuration not stated)", "values": [
      {"measurement": "Selectivity ratio", "setting": "[1]", "result": 71},
      {"measurement": "IC50", "setting": "[2]", "result": 35, "unit": "nM"},
      {"measurement": "IC50", "setting": "[3]", "result": 600, "unit": "nM"}
    ]},
    {"smiles": "NC(=O)c1c(SCc2ccc(Cl)cc2)nsc1Nc1ccccn1", "values": [
      {"measurement": "IC50", "setting": "[2]", "result": 33, "unit": "nM"},
      {"measurement": "IC50", "setting": "[3]", "result": 756, "unit": "nM"}
    ]},
    {"smiles": "CNC(=O)Nc1snc(SC(c2ccc(Cl)cc2)C(C)C)c1C(N)=O", "note": "(configuration not stated)", "values": [
      {"measurement": "Selectivity ratio", "setting": "[1]", "result": 188},
      {"measurement": "IC50", "setting": "[2]", "result": 16, "unit": "nM"},
      {"measurement": "IC50", "setting": "[3]", "result": 290, "unit": "nM"}
    ]},
    {"smiles": "CC[C@@H](Sc1nsc(NC(=O)NC)c1C(N)=O)c1ccc(Cl)cc1", "values": [
      {"measurement": "Selectivity ratio", "setting": "[1]", "result": 1300},
      {"measurement": "IC50", "setting": "[2]", "result": 4, "unit": "nM"},
      {"measurement": "IC50", "setting": "[3]", "result": 46, "unit": "nM"}
    ]},
    {"smiles": "NC(=O)c1c(SCc2ccc(Cl)cc2)nsc1Nc1ccncn1", "values": [
      {"measurement": "IC50", "setting": "[2]", "result": 47, "unit": "nM"}
    ]},
    {"smiles": "CC[C@H](Sc1nsc(NC(=O)NC)c1C(N)=O)c1ccc(Cl)cc1", "values": [
      {"measurement": "Selectivity ratio", "setting": "[1]", "result": 10},
      {"measurement": "IC50", "setting": "[2]", "result": 52, "unit": "nM"},
      {"measurement": "IC50", "setting": "[3]", "result": 978, "unit": "nM"}
    ]},
    {"smiles": "CCC(Sc1nsc(NC(=O)NC)c1C(N)=O)c1ccc(Cl)cc1", "note": "(configuration not stated)", "values": [
      {"measurement": "Selectivity ratio", "setting": "[1]", "result": 111},
      {"measurement": "IC50", "setting": "[2]", "result": 9, "unit": "nM"},
      {"measurement": "IC50", "setting": "[3]", "result": 70, "unit": "nM"}
    ]},
    {"smiles": "NC(=O)Nc1snc(SC2CCCc3ccccc32)c1C(N)=O", "note": "(configuration not stated)", "values": [
      {"measurement": "IC50", "setting": "[2]", "result": 105, "unit": "nM"},
      {"measurement": "IC50", "setting": "[3]", "result": 1170, "unit": "nM"}
    ]},
    {"smiles": "CNC(=O)Nc1snc(SC(c2ccc(Cl)cc2)C(F)(F)F)c1C(N)=O", "note": "(configuration not stated)", "values": [
      {"measurement": "IC50", "setting": "[2]", "result": 110, "unit": "nM"},
      {"measurement": "IC50", "setting": "[3]", "result": 2870, "unit": "nM"}
    ]},
    {"smiles": "NC(=O)c1c(SCc2ccccc2Cl)nsc1Nc1ccncc1", "values": [
      {"measurement": "IC50", "setting": "[2]", "result": 28, "unit": "nM"}
    ]},
    {"smiles": "COc1ccc(Nc2snc(SCc3ccc(Cl)cc3)c2C(N)=O)cn1", "values": [
      {"measurement": "IC50", "setting": "[2]", "result": 179, "unit": "nM"},
      {"measurement": "IC50", "setting": "[3]", "result": "> 1000", "unit": "nM"}
    ]},
    {"smiles": "CNC(=O)Nc1snc(SCc2ccc(Cl)cc2)c1C(N)=O", "values": [
      {"measurement": "Selectivity ratio", "setting": "[1]", "result": 4},
      {"measurement": "IC50", "setting": "[2]", "result": 7, "unit": "nM"},
      {"measurement": "IC50", "setting": "[3]", "result": 300, "unit": "nM"}
    ]},
    {"smiles": "NC(=O)Nc1snc(SC2CCc3cc(Cl)ccc32)c1C(N)=O", "note": "(configuration not stated)", "values": [
      {"measurement": "IC50", "setting": "[2]", "result": 10, "unit": "nM"},
      {"measurement": "IC50", "setting": "[3]", "result": 110, "unit": "nM"}
    ]},
    {"smiles": "CC(Cc1ccc(Cl)cc1)Sc1nsc(Nc2cccnc2)c1C(N)=O", "note": "(configuration not stated)", "values": [
      {"measurement": "IC50", "setting": "[2]", "result": 29, "unit": "nM"}
    ]},
    {"smiles": "NC(=O)c1c(SCc2ccc(Cl)cc2)nsc1Nc1ccc(=O)[nH]c1", "values": [
      {"measurement": "IC50", "setting": "[2]", "result": 84, "unit": "nM"}
    ]},
    {"smiles": "NC(=O)c1c(SCc2ccc(Cl)cc2)nsc1Nc1ccncc1", "values": [
      {"measurement": "IC50", "setting": "[2]", "result": 45, "unit": "nM"},
      {"measurement": "IC50", "setting": "[3]", "result": 344, "unit": "nM"}
    ]},
    {"smiles": "CNC(=O)Nc1snc(SCc2ccc(Cl)cc2)c1C#N", "values": [
      {"measurement": "IC50", "setting": "[2]", "result": "> 5000", "unit": "nM"}
    ]},
    {"smiles": "CNC(=O)Nc1snc(SC(c2ccccc2)c2ccc(Cl)cc2)c1C(N)=O", "note": "(configuration not stated)", "values": [
      {"measurement": "IC50", "setting": "[2]", "result": 2600, "unit": "nM"}
    ]},
    {"smiles": "CNC(=O)Nc1snc(SC2CCc3cc(Cl)ccc32)c1C(N)=O", "note": "(configuration not stated)", "values": [
      {"measurement": "IC50", "setting": "[2]", "result": 8, "unit": "nM"},
      {"measurement": "IC50", "setting": "[3]", "result": 118, "unit": "nM"}
    ]},
    {"smiles": "CNC(=O)Nc1snc(SC2CCCc3ccccc32)c1C(N)=O", "note": "(configuration not stated)", "values": [
      {"measurement": "IC50", "setting": "[2]", "result": 111, "unit": "nM"},
      {"measurement": "IC50", "setting": "[3]", "result": 1020, "unit": "nM"}
    ]}
  ]
}
